Published values of several laboratories.
Protocols differ between the studies behind these lines.

Compound | cell line | assay | system | setting | endpoint | result
CN1CCC(NCc2cccc(-c3ccc(S(=O)(=O)NCc4ccccc4)cc3)c2)CC1 | HEK293 | cell growth or viability, MTT |  | 24 h | CC50 | 32.3 µM
CCS(=O)(=O)Nc1ccc(OCCOCCOCCOCCOc2ccc(NS(=O)(=O)CC)cc2-c2cn(C)c(=O)c3ccccc23)c(-c2cn(C)c(=O)c3ccccc23)c1 | MDCK-MDR1 |  | Caco-2 |  | Papp | 0.13 ×10⁻⁶ cm/s
Cc1ccc2c(=O)n(-c3ccc(F)cc3)c(CCN3C(=O)c4cccc(OC(C)C)c4C3=O)nc2c1 | MDCK-MDR1 |  | Caco-2 | 1 µM, 90 min, pH 7.4 | Papp A→B | 30 ×10⁻⁶ cm/s
CC1c2cc(c(O)cc2O)C(C)c2cc(c(O)cc2O)C(C)c2cc(c(O)cc2O)C(C)c2cc1c(O)cc2O (stereo not drawn) | HEK293 | cell growth or viability, MTT |  | 24 h | CC50 | 14.9 µM
Cn1cnc2c1c(=O)n(CC(=O)Nc1c(Cl)cccc1Cl)c(=O)n2C | NCI-H1975 | cell growth or viability, MTT |  | 6.3 µg | viability | 56.1%
Cc1ccc2c(c1C)NC(=O)[C@]21NN=C(c2ccccc2)S1 | HEK293 | cell growth or viability, MTT |  | 24 h | CC50 | 100 µM
O=C(Sc1cccccc1=O)c1ccc(C(F)(F)F)cc1 | HepDES19 | cell growth or viability, MTS |  | 72 h | CC50 | 56.1 µM
COc1ccc2cc3[n+](cc2c1OC)CCc1cc2c(cc1-3)OCO2 | MDCK-MDR1 |  | Caco-2 | 10 µg/mL, 4 h | Papp A→B | 0.39 ×10⁻⁶ cm/s
CCS(=O)(=O)Nc1cccc(-c2cn(C)c(=O)c3ccccc23)c1 | MDCK-MDR1 |  | Caco-2 |  | Papp | 15 ×10⁻⁶ cm/s
CC1c2cc(c(O)c(O)c2O)C(C)c2cc(c(O)c(O)c2O)C(C)c2cc(c(O)c(O)c2O)C(C)c2cc1c(O)c(O)c2O (stereo not drawn) | HEK293 | cell growth or viability, ATP luminescence |  | 24 h | CC50 | 102 µM
O=C(O)/C=C/C=C/c1cccc(Oc2cc(Cl)cc(Cl)c2)c1 | HEK293 | cell growth or viability, MTT |  | 24 h | CC50 | > 200 µM
O=c1cccccc1SSc1cccccc1=O | HepDES19 | cell growth or viability, MTS |  | 72 h | CC50 | 9.6 µM
COC(=O)c1ccccc1-c1c2ccc(=N)cc-2oc2cc(N)ccc12 | MDR1 |  | MDCK-MDR1 | 5 µM, 2 h, pH 7.4 | efflux ratio | 4.92
CC(C)Cn1c(=O)n(C)c(=O)c2c(-c3cncn3C)n(Cc3cccc4ccccc34)nc21 | HEK293 | cell growth or viability, MTT |  | 24 h | CC50 | > 200 µM
O=C(Sc1cccccc1=O)c1ccccc1C(F)(F)F | HepDES19 | cell growth or viability, MTS |  | 72 h | CC50 | 8.6 µM
